Assay results from ChEMBL document CHEMBL1759915, “Synthesis and anticancer effects of some novel pyrazolo[3,4-d]pyrimidine derivatives by generating reactive oxygen species in human breast adenocarcinoma cells” (Eur J Med Chem, 2011).
Values after ≈ are worked out from the molar mass of the structure shown.

Legend:
[1] = system: MCF7; test: Effect on hydrogen peroxide level in human MCF7 cells assessed per mg protein at 2 ug/ml by Wolf's method after 24 hrs (reference value: 12.50 +/- 1.54 nmol/mg of protein); format: functional
[2] = system: MCF7; test: Effect on hydrogen peroxide level in human MCF7 cells assessed per mg protein at 5 ug/ml by Wolf's method after 24 hrs (reference value: 12.50 +/- 1.54 nmol/mg of protein); format: functional
[3] = system: MCF7; test: Effect on hydrogen peroxide level in human MCF7 cells assessed per mg protein at 10 ug/ml by Wolf's method after 24 hrs (reference value: 12.50 +/- 1.54 nmol/mg of protein); format: functional
[4] = system: MCF7; test: Effect on hydrogen peroxide level in human MCF7 cells assessed per mg protein at 20 ug/ml by Wolf's method after 24 hrs (reference value: 12.50 +/- 1.54 nmol/mg of protein); format: functional
[5] = system: MCF7; test: Decrease in CAT level in human MCF7 cells; format: functional, cell-based
[6] = system: MCF7; test: Decrease in glutathione peroxidase level in human MCF7 cells; format: functional, cell-based
[7] = system: MCF7; test: Decrease in glutathione level in human MCF7 cells; format: functional, cell-based
[8] = system: MCF7; test: Increase in hydrogen peroxide level in human MCF7 cells; format: functional, cell-based
[9] = system: MCF7; test: Increase in SOD level in human MCF7 cells; format: functional, cell-based
[10] = system: MCF7; test: Effect on DNA level in human MCF7 cells assessed per 10 '6 cells at 2 ug/ml after 24 hrs (reference value: 6.80 +/- 0.70 ug/10^6 cells); format: functional
How it was run: (§1)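 After 24 h exposure of MCF-7 cells to compound at 2, 5, 10 or 20 µg/ml at 37 °C, nucleic acids were precipitated from cell homogenates. DNA was extracted and assayed by the Zhou et al. method, and RNA by a kit-derived procedure. Results given per 10⁶ cells as means ± S.E. of four experiments versus untreated control.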

[11] = system: MCF7; test: Effect on DNA level in human MCF7 cells assessed per 10 '6 cells at 5 ug/ml after 24 hrs (reference value: 6.80 +/- 0.70 ug/10^6 cells); format: functional; how it was run: as §1
[12] = system: MCF7; test: Effect on DNA level in human MCF7 cells assessed per 10 '6 cells at 10 ug/ml after 24 hrs (reference value: 6.80 +/- 0.70 ug/10^6 cells); format: functional; how it was run: as §1
[13] = system: MCF7; test: Effect on DNA level in human MCF7 cells assessed per 10 '6 cells at 20 ug/ml after 24 hrs (reference value: 6.80 +/- 0.70 ug/10^6 cells); format: functional; how it was run: as §1
[14] = system: MCF7; test: Effect on RNA level in human MCF7 cells assessed per 10 '6 cells at 2 ug/ml after 24 hrs (reference value: 11.50 +/- 0.70 ug/10^6 cells); format: functional; how it was run: as §1
[15] = system: MCF7; test: Effect on RNA level in human MCF7 cells assessed per 10 '6 cells at 5 ug/ml after 24 hrs (reference value: 11.50 +/- 0.70 ug/10^6 cells); format: functional; how it was run: as §1
[16] = system: MCF7; test: Effect on RNA level in human MCF7 cells assessed per 10 '6 cells at 10 ug/ml after 24 hrs (reference value: 11.50 +/- 0.70 ug/10^6 cells); format: functional; how it was run: as §1
[17] = system: MCF7; test: Effect on RNA level in human MCF7 cells assessed per 10 '6 cells at 20 ug/ml after 24 hrs (reference value: 11.50 +/- 0.70 ug/10^6 cells); format: functional; how it was run: as §1
[18] = system: MCF7; test: Decrease in DNA level in human MCF7 cells assessed per 10 '6 cells after 24 hrs relative to control; format: functional, cell-based; how it was run: as §1
[19] = system: MCF7; test: Decrease in RNA level in human MCF7 cells assessed per 10 '6 cells after 24 hrs relative to control; format: functional, cell-based; how it was run: as §1
[20] = system: MCF7; test: Antiproliferative activity against human MCF7 cells after 24 hrs by MTT assay; format: functional, cell-based; conditions: for IC50: MCF7, 24 h
How it was run: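 MCF-7 cells (DMEM, 10% heat-inactivated FCS, penicillin/streptomycin, 37 °C, 5% CO2) plated at 0.65 × 10⁵ cells/well and given 24 h to attach. Exposed to compound or cisplatin at 2, 5, 10 or 20 µg/ml for 24 h at 37 °C. MTT added for 4 h, formazan dissolved in DMSO, absorbance read at 570 nm. Viability taken relative to untreated cells and IC50 derived.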

[21] = system: MCF7; test: Effect on SOD level in human MCF7 cells assessed per mg protein at 2 ug/ml after 24 hrs (reference value: 27.61+/- 3.72 U/mg of protein); format: functional
[22] = system: MCF7; test: Effect on SOD level in human MCF7 cells assessed per mg protein at 5 ug/ml after 24 hrs (reference value: 27.61+/- 3.72 U/mg of protein); format: functional
[23] = system: MCF7; test: Effect on SOD level in human MCF7 cells assessed per mg protein at 10 ug/ml after 24 hrs (reference value: 27.61+/- 3.72 U/mg of protein); format: functional
[24] = system: MCF7; test: Effect on SOD level in human MCF7 cells assessed per mg protein at 20 ug/ml after 24 hrs (reference value: 27.61+/- 3.72 U/mg of protein); format: functional
[25] = system: MCF7; test: Effect on CAT level in human MCF7 cells assessed per mg protein at 2 ug/ml after 24 hrs (reference value: 7.90+/- 0.67 U/mg of protein); format: functional
[26] = system: MCF7; test: Effect on CAT level in human MCF7 cells assessed per mg protein at 5 ug/ml after 24 hrs (reference value: 7.90+/- 0.67 U/mg of protein); format: functional
[27] = system: MCF7; test: Effect on CAT level in human MCF7 cells assessed per mg protein at 10 ug/ml after 24 hrs (reference value: 7.90+/- 0.67 U/mg of protein); format: functional
[28] = system: MCF7; test: Effect on CAT level in human MCF7 cells assessed per mg protein at 20 ug/ml after 24 hrs (reference value: 7.90+/- 0.67 U/mg of protein); format: functional
[29] = system: MCF7; test: Effect on glutathione peroxidase level in human MCF7 cells assessed per mg protein at 2 ug/ml after 24 hrs (reference value: 11.20 +/- 1.36 U/mg of protein); format: functional
[30] = system: MCF7; test: Effect on glutathione peroxidase level in human MCF7 cells assessed per mg protein at 5 ug/ml after 24 hrs (reference value: 11.20 +/- 1.36 U/mg of protein); format: functional
[31] = system: MCF7; test: Effect on glutathione peroxidase level in human MCF7 cells assessed per mg protein at 10 ug/ml after 24 hrs (reference value: 11.20 +/- 1.36 U/mg of protein); format: functional
[32] = system: MCF7; test: Effect on glutathione peroxidase level in human MCF7 cells assessed per mg protein at 20 ug/ml after 24 hrs (reference value: 11.20 +/- 1.36 U/mg of protein); format: functional
[33] = system: MCF7; test: Effect on glutathione level in human MCF7 cells assessed per mg protein at 2 ug/ml by Ellman method after 24 hrs (reference value: 39.82 +/- 4.20 nmol/mg of protein); format: functional
[34] = system: MCF7; test: Effect on glutathione level in human MCF7 cells assessed per mg protein at 5 ug/ml by Ellman method after 24 hrs (reference value: 39.82 +/- 4.20 nmol/mg of protein); format: functional
[35] = system: MCF7; test: Effect on glutathione level in human MCF7 cells assessed per mg protein at 10 ug/ml by Ellman method after 24 hrs (reference value: 39.82 +/- 4.20 nmol/mg of protein); format: functional
[36] = system: MCF7; test: Effect on glutathione level in human MCF7 cells assessed per mg protein at 20 ug/ml by Ellman method after 24 hrs (reference value: 39.82 +/- 4.20 nmol/mg of protein); format: functional

Row | SMILES | Activity [1] | Activity [2] | Activity [3] | Activity [4] | Activity [5] | Activity [6] | Activity [7] | Activity [8] | Activity [9] | Activity [10] | Activity [11] | Activity [12] | Activity [13] | Activity [14] | Activity [15] | Activity [16] | Activity [17] | Activity [18] | Activity [19] | Activity [20] | other results
1 | CCOCCSc1ncnc2c1cnn2-c1nc(C)nc2sc3c(c12)-c1ccccc1CC3 | 30.3 nmol | 30.5 nmol | 40 nmol | 55 nmol | Dose-dependent effect | Dose-dependent effect | Dose-dependent effect | Dose-dependent effect | Dose-dependent effect | 4.6 µg/10^6 cells | 4.2 µg/10^6 cells | 3.75 µg/10^6 cells | 3 µg/10^6 cells | 7.9 µg/10^6 cells | 7 µg/10^6 cells | 6.5 µg/10^6 cells | 6.2 µg/10^6 cells | Dose-dependent effect | Dose-dependent effect | Dose-dependent effect | IC50 [20]: 6.4 µg/mL (≈ 13.5 µM); Activity [21]: 85.7 U/mg protein; Activity [22]: 115 U/mg protein; Activity [23]: 190 U/mg protein; Activity [24]: 251 U/mg protein; Activity [25]: 5.2 U/mg protein; Activity [26]: 4.5 U/mg protein; Activity [27]: 4 U/mg protein; Activity [28]: 3.2 U/mg protein; Activity [29]: 7.35 U/mg protein; Activity [30]: 7 U/mg protein; Activity [31]: 6 U/mg protein; Activity [32]: 5.25 U/mg protein; Activity [33]: 30 nmol; Activity [34]: 25 nmol; Activity [35]: 20.25 nmol; Activity [36]: 18.6 nmol
2 | CCSc1ncnc2c1cnn2-c1nc(C)nc2sc3c(c12)-c1ccccc1CC3 | 35 nmol | 55 nmol | 60.5 nmol | 80 nmol | Dose-dependent effect | Dose-dependent effect | Dose-dependent effect | Dose-dependent effect | Dose-dependent effect | 3.8 µg/10^6 cells | 3.1 µg/10^6 cells | 2.76 µg/10^6 cells | 1.82 µg/10^6 cells | 5.5 µg/10^6 cells | 4.32 µg/10^6 cells | 4 µg/10^6 cells | 3.61 µg/10^6 cells | Dose-dependent effect | Dose-dependent effect | Dose-dependent effect | IC50 [20]: 3 µg/mL (≈ 6.97 µM); Activity [21]: 125 U/mg protein; Activity [22]: 150 U/mg protein; Activity [23]: 360 U/mg protein; Activity [24]: 385 U/mg protein; Activity [25]: 3.6 U/mg protein; Activity [26]: 2.9 U/mg protein; Activity [27]: 1.76 U/mg protein; Activity [28]: 1.55 U/mg protein; Activity [29]: 5.6 U/mg protein; Activity [30]: 4.25 U/mg protein; Activity [31]: 3 U/mg protein; Activity [32]: 2.2 U/mg protein; Activity [33]: 20.11 nmol; Activity [34]: 19.16 nmol; Activity [35]: 17 nmol; Activity [36]: 14.8 nmol
3 | Cc1nc(-n2ncc3c(=O)[nH]cnc32)c2c3c(sc2n1)CCc1ccccc1-3 | 32 nmol | 40.6 nmol | 52 nmol | 60.3 nmol | Dose-dependent effect | Dose-dependent effect | Dose-dependent effect | Dose-dependent effect | Dose-dependent effect | 4.2 µg/10^6 cells | 3.8 µg/10^6 cells | 3 µg/10^6 cells | 2.7 µg/10^6 cells | 7.6 µg/10^6 cells | 6.4 µg/10^6 cells | 5.81 µg/10^6 cells | 5.25 µg/10^6 cells | Dose-dependent effect | Dose-dependent effect | Dose-dependent effect | IC50 [20]: 4.4 µg/mL (≈ 11.4 µM); Activity [21]: 95.6 U/mg protein; Activity [22]: 126 U/mg protein; Activity [23]: 240 U/mg protein; Activity [24]: 290 U/mg protein; Activity [25]: 4 U/mg protein; Activity [26]: 3.6 U/mg protein; Activity [27]: 2.8 U/mg protein; Activity [28]: 2.3 U/mg protein; Activity [29]: 6.9 U/mg protein; Activity [30]: 5.5 U/mg protein; Activity [31]: 3.11 U/mg protein; Activity [32]: 2.65 U/mg protein; Activity [33]: 27.9 nmol; Activity [34]: 18.66 nmol; Activity [35]: 17.7 nmol; Activity [36]: 16 nmol
4 | Cc1nc(-n2ncc3c(Cl)ncnc32)c2c3c(sc2n1)CCc1ccccc1-3 | 28.23 nmol | 25.45 nmol | 37.85 nmol | 52.33 nmol | Dose-dependent effect | Dose-dependent effect | Dose-dependent effect | Dose-dependent effect | Dose-dependent effect | 4.85 µg/10^6 cells | 4.46 µg/10^6 cells | 4 µg/10^6 cells | 3.85 µg/10^6 cells | 8.75 µg/10^6 cells | 7.5 µg/10^6 cells | 6.7 µg/10^6 cells | 6.5 µg/10^6 cells | Dose-dependent effect | Dose-dependent effect | Dose-dependent effect | IC50 [20]: 7 µg/mL (≈ 17.3 µM); Activity [21]: 80.2 U/mg protein; Activity [22]: 90.6 U/mg protein; Activity [23]: 160 U/mg protein; Activity [24]: 201 U/mg protein; Activity [25]: 5.8 U/mg protein; Activity [26]: 4.9 U/mg protein; Activity [27]: 4.2 U/mg protein; Activity [28]: 3.65 U/mg protein; Activity [29]: 8 U/mg protein; Activity [30]: 7.6 U/mg protein; Activity [31]: 7 U/mg protein; Activity [32]: 6.7 U/mg protein; Activity [33]: 35.8 nmol; Activity [34]: 29.5 nmol; Activity [35]: 27.2 nmol; Activity [36]: 25 nmol
